Common to all, as to format: functional
Experiment [1] concerns Mycobacterium tuberculosis. The experiment in a line: Antimicrobial activity against drug-susceptible Mycobacterium tuberculosis isolate 4 expressing wild type atpE Glu61Asp mutant selected after 30 times MIC drug exposure. Put shortly: (§1)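 Each resistant mutant clone (one colony picked per independent fluctuation culture selected on drug agar) is suspended in PBS, sonicated and applied by 96-pin replicator. Nonselective and rifampin control plates are included. Plates are read after 4 weeks; MIC is the lowest concentration with no visible growth.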

For experiment [2], the system named is Mycobacterium tuberculosis. Briefly: Antimicrobial activity against multidrug-resistant Mycobacterium tuberculosis isolate 3 expressing wild type atpE and F0 operon selected after 10 times MIC drug exposure. Put shortly: as §1
In experiment [3] the test system is Mycobacterium tuberculosis. Briefly: Antimicrobial activity against multidrug-resistant Mycobacterium tuberculosis isolate 3 expressing wild type atpE selected after 10 times MIC drug exposure. The method in brief: as §1
The test system of experiment [4] is Mycobacterium tuberculosis. Briefly: Antimicrobial activity against multidrug-resistant Mycobacterium tuberculosis isolate 3 expressing wild type atpE and F0 operon selected after 30 times MIC drug exposure. Put shortly:
as §1

In experiment [5] the test system is Mycobacterium tuberculosis. The experiment in a line: Antimicrobial activity against multidrug-resistant Mycobacterium tuberculosis isolate 2 expressing wild type atpE selected after 10 times MIC drug exposure. The method in brief:
as §1

Experiment [6] deals with Mycobacterium tuberculosis. The experiment in a line: Antimicrobial activity against multidrug-resistant Mycobacterium tuberculosis isolate 1 expressing wild type atpE selected after 10 times MIC drug exposure. Put shortly: as §1
Experiment [7] has as its system Mycobacterium tuberculosis. The experiment in a line: Antimicrobial activity against multidrug-resistant Mycobacterium tuberculosis isolate 5 expressing wild type atpE and F0 operon selected after 10 times MIC drug exposure. Put shortly:
as §1

Experiment [8] relates to Mycobacterium tuberculosis. Briefly: Antimicrobial activity against drug-susceptible Mycobacterium tuberculosis isolate 6 expressing wild type atpE Ala63Pro mutant selected after 30 times MIC drug exposure. Put shortly: as §1
Experiment [9] relates to Mycobacterium tuberculosis. Briefly: Antimicrobial activity against drug-susceptible Mycobacterium tuberculosis isolate 4 expressing wild type atpE Glu61Asp mutant selected after 10 times MIC drug exposure. Put shortly: as §1
Experiment [10] concerns Mycobacterium tuberculosis. Briefly: Antimicrobial activity against drug-susceptible Mycobacterium tuberculosis isolate 4 expressing wild type atpE Asp28Pro mutant selected after 10 times MIC drug exposure. The method in brief: as §1
Experiment [11] relates to Mycobacterium tuberculosis. Briefly: Antimicrobial activity against multidrug-resistant Mycobacterium tuberculosis isolate 2 expressing atpE Ala28Val mutant selected after 10 times MIC drug exposure. The method in brief: as §1
The test system of experiment [12] is Mycobacterium tuberculosis. The experiment in a line: Antimicrobial activity against drug-susceptible Mycobacterium tuberculosis H37Rv expressing wild type atpE Ala63Pro mutant selected after 30 times MIC drug exposure. Put shortly: as §1
The test system of experiment [13] is Mycobacterium tuberculosis. Briefly: Antimicrobial activity against multidrug-resistant Mycobacterium tuberculosis isolate 1 expressing atpE Glu61Asp mutant selected after 10 times MIC drug exposure. Put shortly: as §1
The test system of experiment [14] is Mycobacterium tuberculosis. Briefly: Antimicrobial activity against multidrug-resistant Mycobacterium tuberculosis isolate 1 expressing atpE Glu63Asp mutant selected after 30 times MIC drug exposure. Put shortly: as §1
Experiment [15] relates to Mycobacterium tuberculosis. The experiment in a line: Antimicrobial activity against multidrug-resistant Mycobacterium tuberculosis isolate 5 expressing wild type atpE Ala63Pro mutant selected after 10 times MIC drug exposure. The method in brief:
as §1

Experiment [16] relates to Mycobacterium tuberculosis. Briefly: Antimicrobial activity against multidrug-resistant Mycobacterium tuberculosis isolate 3 expressing wild type atpE selected after 30 times MIC drug exposure. Put shortly:
as §1

Experiment [17] relates to Mycobacterium tuberculosis. Briefly: Antimicrobial activity against multidrug-resistant Mycobacterium tuberculosis isolate 5 expressing wild type atpE selected after 10 times MIC drug exposure. The method in brief:
as §1

Experiment [18] concerns Mycobacterium tuberculosis. Briefly: Antimicrobial activity against drug-susceptible Mycobacterium tuberculosis isolate 6 expressing wild type atpE Glu61Asp mutant selected after 30 times MIC drug exposure. The method in brief: as §1
The subject of experiment [19] is Mycobacterium tuberculosis. The experiment in a line: Antimicrobial activity against multidrug-resistant Mycobacterium tuberculosis isolate 2 expressing atpE Glu61Asp mutant selected after 10 times MIC drug exposure. The method in brief:
as §1

Experiment [20] relates to Mycobacterium tuberculosis. The experiment in a line: Antimicrobial activity against multidrug-resistant Mycobacterium tuberculosis H37Rv.
The test system of experiment [21] is Mycobacterium tuberculosis. The experiment in a line: Antimicrobial activity against multidrug-resistant Mycobacterium tuberculosis isolate 5 expressing wild type atpE Ile66Met mutant selected after 30 times MIC drug exposure. Put shortly:
as §1

Experiment [22] relates to Mycobacterium tuberculosis. Briefly: Antimicrobial activity against multidrug-resistant Mycobacterium tuberculosis isolate 3 expressing wild type atpE and ATP synthase selected after 10 times MIC drug exposure. Put shortly:
as §1

Values after ≈ are worked out from the molar mass of the structure shown.

In the case of `COc1nc2ccc(Br)cc2cc1[C@@H](c1ccccc1)[C@@](O)(CCN(C)C)c1cccc2ccccc12` [BEDAQUILINE], the MIC is 0.48 µg/mL (≈ 0.864 µM) in experiment [1]; 0.9 µg/mL (≈ 1.62 µM) in experiment [2]; 0.9 µg/mL (≈ 1.62 µM) in experiment [3]; 0.9 µg/mL (≈ 1.62 µM) in [4]; 0.12 µg/mL (≈ 0.216 µM) in experiment [5]; 0.12 µg/mL (≈ 0.216 µM) in experiment [6]. In addition, the MIC in experiment [7] was determined as 0.48 µg/mL (≈ 0.864 µM); in [8], 0.9 µg/mL (≈ 1.62 µM); in [9] it was 0.96 µg/mL (≈ 1.73 µM); in experiment [10] it was 0.3 µg/mL (≈ 0.54 µM); in [11] it was 0.48 µg/mL (≈ 0.864 µM); in experiment [12], 3.84 µg/mL (≈ 6.91 µM). The MIC in experiment [13] worked out at 0.48 µg/mL (≈ 0.864 µM); in experiment [14], 1.92 µg/mL (≈ 3.46 µM); in [15], 0.24 µg/mL (≈ 0.432 µM); in experiment [16], 0.48 µg/mL (≈ 0.864 µM); in experiment [17], 0.12 µg/mL (≈ 0.216 µM); in experiment [18], 0.48 µg/mL (≈ 0.864 µM). In addition, the minimum inhibitory concentration (MIC) in experiment [19] turned out to be 0.24 µg/mL (≈ 0.432 µM); in [20] it was 0.03 µg/mL (≈ 0.054 µM); in [21] it was 0.9 µg/mL (≈ 1.62 µM); in [22], 0.9 µg/mL (≈ 1.62 µM).

The MIC is the smallest concentration in the dilution series that meets the test's criterion for growth inhibition. Low readings indicate a more susceptible organism, high ones a less susceptible organism.
